Laboratory results: ChEMBL document CHEMBL3259728, “Design, synthesis and biological evaluation of some novel substituted quinazolines as antitumor agents” (2014)

What was measured:
Type in all cases: functional
[1] = Growth inhibition of human UACC257 cells at 10 uM after 48 hrs by SRB assay; conditions: UACC-257, 48 h, read-out: GI
Summary of the method: (§1)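 NCI-60 primary one-dose screen run at the US NCI, with human tumour lines from nine cancer types. Compound added once at 10^-5 M, followed by 48 h incubation. End point was sulforhodamine B protein staining read spectrophotometrically. Result given as percent growth of treated cells against untreated controls, reported as % growth inhibition.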

[2] = system: K562; assay: Growth inhibition of human K562 cells at 10 uM after 48 hrs by SRB assay; conditions: K562, 48 h, read-out: GI; summary of the method: as §1
[3] = system: MDA-MB-435; assay: Growth inhibition of human MDA-MB-435 cells at 10 uM after 48 hrs by SRB assay; conditions: MDA-MB-435, 48 h, read-out: GI; summary of the method: as §1
[4] = system: HCT-116; assay: Growth inhibition of human HCT116 cells at 10 uM after 48 hrs by SRB assay; conditions: HCT-116, 48 h, read-out: GI; summary of the method: as §1
[5] = Growth inhibition of human OVCAR4 cells at 10 uM after 48 hrs by SRB assay; conditions: OVCAR-4, 48 h, read-out: GI; summary of the method: as §1
[6] = system: SNB-75; assay: Growth inhibition of human SNB75 cells at 10 uM after 48 hrs by SRB assay; conditions: SNB-75, 48 h, read-out: GI; summary of the method: as §1
[7] = system: M14; assay: Growth inhibition of human M14 cells at 10 uM after 48 hrs by SRB assay; conditions: M14, 48 h, read-out: GI; summary of the method: as §1
[8] = system: NCI-H460; assay: Growth inhibition of human NCI-H460 cells at 10 uM after 48 hrs by SRB assay; conditions: NCI-H460, 48 h, read-out: GI; summary of the method: as §1
[9] = Growth inhibition of human LOXIMVI cells at 10 uM after 48 hrs by SRB assay; conditions: LOX IMVI, read-out: GI; summary of the method: as §1
[10] = system: Malme-3M; assay: Growth inhibition of human MALME-3M cells at 10 uM after 48 hrs by SRB assay; conditions: read-out: GI; summary of the method: as §1
[11] = system: MCF7; assay: Growth inhibition of human MCF7 cells at 10 uM after 48 hrs by SRB assay; conditions: MCF7, 48 h, read-out: GI; summary of the method: as §1
[12] = Growth inhibition of human OVCAR8 cells at 10 uM after 48 hrs by SRB assay; conditions: OVCAR-8, 48 h, read-out: GI; summary of the method: as §1
[13] = system: DU-145; assay: Growth inhibition of human DU145 cells at 10 uM after 48 hrs by SRB assay; conditions: DU-145, 48 h, read-out: GI; summary of the method: as §1
[14] = system: NCI-H226; assay: Growth inhibition of human NCI-H226 cells at 10 uM after 48 hrs by SRB assay; conditions: NCI-H226, 48 h, read-out: GI; summary of the method: as §1
[15] = system: SNB-19; assay: Growth inhibition of human SNB19 cells at 10 uM after 48 hrs by SRB assay; conditions: SNB-19, 48 h, read-out: GI; summary of the method: as §1
[16] = system: MDA-MB-231; assay: Growth inhibition of human MDA-MB-231 cells at 10 uM after 48 hrs by SRB assay; conditions: MDA-MB-231, 48 h, read-out: GI; summary of the method: as §1
[17] = system: U-251; assay: Growth inhibition of human U251 cells at 10 uM after 48 hrs by SRB assay; conditions: U-251, 48 h, read-out: GI; summary of the method: as §1
[18] = system: A498; assay: Growth inhibition of human A498 cells at 10 uM after 48 hrs by SRB assay; conditions: A498, 48 h, read-out: GI
Summary of the method: (§2)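 NCI primary one-dose screen. A single concentration of 10^-5 M was added to the cell culture, followed by 48 h incubation and an SRB protein-dye endpoint read spectrophotometrically. Results are growth percentage relative to untreated control cells, reported as % growth inhibition.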

[19] = system: SF-268; assay: Growth inhibition of human SF268 cells at 10 uM after 48 hrs by SRB assay; conditions: SF-268, 48 h, read-out: GI; summary of the method: as §1
[20] = system: SW-620; assay: Growth inhibition of human SW620 cells at 10 uM after 48 hrs by SRB assay; conditions: SW-620, 48 h, read-out: GI; summary of the method: as §1
[21] = Growth inhibition of human OVCAR5 cells at 10 uM after 48 hrs by SRB assay; conditions: OVCAR-5, 48 h, read-out: GI; summary of the method: as §1
[22] = system: T47D; assay: Growth inhibition of human T47D cells at 10 uM after 48 hrs by SRB assay; conditions: read-out: GI; summary of the method: as §1
[23] = Growth inhibition of human Hs578T cells at 10 uM after 48 hrs by SRB assay; conditions: Hs-578T, read-out: GI; summary of the method: as §1
[24] = system: KM12; assay: Growth inhibition of human KM12 cells at 10 uM after 48 hrs by SRB assay; conditions: KM12, 48 h, read-out: GI; summary of the method: as §1
[25] = system: HOP-62; assay: Growth inhibition of human HOP62 cells at 10 uM after 48 hrs by SRB assay; conditions: HOP-62, 48 h, read-out: GI; summary of the method: as §1
[26] = system: HT-29; assay: Growth inhibition of human HT-29 cells at 10 uM after 48 hrs by SRB assay; conditions: HT-29, 48 h, read-out: GI; summary of the method: as §1
[27] = system: SN12C; assay: Growth inhibition of human SN12C cells at 10 uM after 48 hrs by SRB assay; conditions: read-out: GI; summary of the method: as §1
[28] = system: IGROV-1; assay: Growth inhibition of human IGROV1 cells at 10 uM after 48 hrs by SRB assay; conditions: IGROV-1, 48 h, read-out: GI; summary of the method: as §1
[29] = Growth inhibition of human BT549 cells at 10 uM after 48 hrs by SRB assay; conditions: BT-549, 48 h, read-out: GI; summary of the method: as §2
[30] = system: SK-MEL-2; assay: Growth inhibition of human SK-MEL-2 cells at 10 uM after 48 hrs by SRB assay; conditions: SK-MEL-2, 48 h, read-out: GI; summary of the method: as §1
[31] = system: CAKI-1; assay: Growth inhibition of human CAKI-1 cells at 10 uM after 48 hrs by SRB assay; conditions: CAKI-1, 48 h, read-out: GI; summary of the method: as §2
[32] = Growth inhibition of human UACC62 cells at 10 uM after 48 hrs by SRB assay; conditions: UACC-62, 48 h, read-out: GI; summary of the method: as §1
[33] = system: SK-OV-3; assay: Growth inhibition of human SKOV3 cells at 10 uM after 48 hrs by SRB assay; conditions: SK-OV-3, 48 h, read-out: GI; summary of the method: as §1
[34] = system: A549; assay: Growth inhibition of human A549 cells at 10 uM after 48 hrs by SRB assay; conditions: A549, 48 h, read-out: GI; summary of the method: as §2
[35] = Growth inhibition of human EKVX cells at 10 uM after 48 hrs by SRB assay; conditions: read-out: GI; summary of the method: as §1
[36] = Growth inhibition of human MOLT4 cells at 10 uM after 48 hrs by SRB assay; conditions: MOLT-4, 48 h, read-out: GI; summary of the method: as §1
[37] = system: SK-MEL-5; assay: Growth inhibition of human SK-MEL-5 cells at 10 uM after 48 hrs by SRB assay; conditions: SK-MEL-5, 48 h, read-out: GI; summary of the method: as §1
[38] = system: MDA-MB-468; assay: Growth inhibition of human MDA-MB-468 cells assessed as cell growth at 10 uM after 48 hrs by SRB assay; conditions: MDA-MB-468, 48 h, read-out: GI; summary of the method: as §1

| Structure (SMILES) | inhibition of growth at 10 µM [1] | inhibition of growth at 10 µM [2] | inhibition of growth at 10 µM [3] | inhibition of growth at 10 µM [4] | inhibition of growth at 10 µM [5] | inhibition of growth at 10 µM [6] | inhibition of growth at 10 µM [7] | inhibition of growth at 10 µM [8] | inhibition of growth at 10 µM [9] | inhibition of growth at 10 µM [10] | inhibition of growth at 10 µM [11] | inhibition of growth at 10 µM [12] | inhibition of growth at 10 µM [13] | inhibition of growth at 10 µM [14] | inhibition of growth at 10 µM [15] | inhibition of growth at 10 µM [16] | inhibition of growth at 10 µM [17] | inhibition of growth at 10 µM [18] | inhibition of growth at 10 µM [19] | inhibition of growth at 10 µM [20] | further results |
| --- | --- | --- | --- | --- | --- | --- | --- | --- | --- | --- | --- | --- | --- | --- | --- | --- | --- | --- | --- | --- | --- |
| Cc1ccc(-c2nc3ccc(Cl)cc3c(=O)n2/N=C/c2ccccc2)cc1 | < 10% | < 10% | 34% | 47% | 86% | 74% | 29% | 23% | 11% | 35% | 20% | 73% | 27% | 14% | 25% | 41% | 88% | 16% | 40% | 23% | inhibition of growth at 10 µM [21]: 18%; inhibition of growth at 10 µM [22]: 25%; inhibition of growth at 10 µM [23]: 44%; inhibition of growth at 10 µM [24]: 18%; inhibition of growth at 10 µM [25]: 98%; inhibition of growth at 10 µM [26]: 17%; inhibition of growth at 10 µM [27]: 32%; inhibition of growth at 10 µM [28]: 43%; inhibition of growth at 10 µM [29]: < 10%; inhibition of growth at 10 µM [30]: < 10%; inhibition of growth at 10 µM [31]: 40%; inhibition of growth at 10 µM [32]: 23%; inhibition of growth at 10 µM [33]: 64%; inhibition of growth at 10 µM [34]: 87%; inhibition of growth at 10 µM [35]: 40%; inhibition of growth at 10 µM [36]: 18%; inhibition of growth at 10 µM [37]: < 10% |
| Cc1ccc(-c2nc3ccc(Cl)cc3c3nnnn23)cc1 | < 10% | 11% | 13% | < 10% | < 10% | < 10% | < 10% | < 10% | < 10% | < 10% | < 10% | < 10% | < 10% | < 10% | 11% | 27% | < 10% | 11% | < 10% | 17% | inhibition of growth at 10 µM [38]: < 10%; inhibition of growth at 10 µM [21]: < 10%; inhibition of growth at 10 µM [22]: 23%; inhibition of growth at 10 µM [23]: < 10%; inhibition of growth at 10 µM [24]: < 10%; inhibition of growth at 10 µM [25]: 51%; inhibition of growth at 10 µM [26]: < 10%; inhibition of growth at 10 µM [27]: 16%; inhibition of growth at 10 µM [28]: < 10%; inhibition of growth at 10 µM [29]: < 10%; inhibition of growth at 10 µM [30]: < 10%; inhibition of growth at 10 µM [31]: 25%; inhibition of growth at 10 µM [32]: 18%; inhibition of growth at 10 µM [33]: 12%; inhibition of growth at 10 µM [34]: 47%; inhibition of growth at 10 µM [35]: 11%; inhibition of growth at 10 µM [36]: < 10%; inhibition of growth at 10 µM [37]: < 10% |
